From ChEMBL document CHEMBL1629528 (J Med Chem, 2010) come the findings set out here.

Structures are written as SMILES. The source made the active and inactive calls. The calls are words filed in the database; no cut-off is given here. Where only a bound is given, the exact number is not on record here.

For experiment [1], the target named is T1, 5-hydroxytryptamine receptor 1B (Homo sapiens, UniProt P28222). The experiment in a line: Intrinsic activity at human recombinant 5-HT1B receptor expressed in CHO cells by [S35]GTPgammaS binding assay relative to 5-HT. Type of experiment: functional, cell-based. In short, it runs like this: (§1)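 [35S]-GTPγS binding in membranes from 10^6 cells (HEK293 for 5-HT1A; CHO for 5-HT1B, 5-HT1D), preincubated 30 min at 30 °C with compound in 20 mM HEPES pH 7.4, 3 mM MgCl2, 100 mM NaCl, 10 μM GDP, 0.2 mM ascorbate. 100 pM [35S]-GTPγS added, 30 min more at 30 °C; nonspecific with 20 μM GTPγS; filtration and scintillation counting.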
T1 sequence (P28222 whole entry): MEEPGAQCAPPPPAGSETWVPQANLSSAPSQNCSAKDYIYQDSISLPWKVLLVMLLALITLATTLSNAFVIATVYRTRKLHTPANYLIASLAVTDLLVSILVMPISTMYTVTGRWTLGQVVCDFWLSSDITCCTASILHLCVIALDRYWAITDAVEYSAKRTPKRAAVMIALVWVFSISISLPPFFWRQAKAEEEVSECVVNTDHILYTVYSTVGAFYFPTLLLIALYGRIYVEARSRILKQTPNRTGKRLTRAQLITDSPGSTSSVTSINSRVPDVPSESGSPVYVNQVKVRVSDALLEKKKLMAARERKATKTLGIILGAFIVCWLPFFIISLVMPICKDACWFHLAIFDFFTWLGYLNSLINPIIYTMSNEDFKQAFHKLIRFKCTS
Background: GTPγS resists hydrolysis and so accumulates on activated G proteins.

Experiment [2] addresses T2, 5-hydroxytryptamine receptor 1A (Homo sapiens) (UniProt P08908).
T2 sequence (whole entry): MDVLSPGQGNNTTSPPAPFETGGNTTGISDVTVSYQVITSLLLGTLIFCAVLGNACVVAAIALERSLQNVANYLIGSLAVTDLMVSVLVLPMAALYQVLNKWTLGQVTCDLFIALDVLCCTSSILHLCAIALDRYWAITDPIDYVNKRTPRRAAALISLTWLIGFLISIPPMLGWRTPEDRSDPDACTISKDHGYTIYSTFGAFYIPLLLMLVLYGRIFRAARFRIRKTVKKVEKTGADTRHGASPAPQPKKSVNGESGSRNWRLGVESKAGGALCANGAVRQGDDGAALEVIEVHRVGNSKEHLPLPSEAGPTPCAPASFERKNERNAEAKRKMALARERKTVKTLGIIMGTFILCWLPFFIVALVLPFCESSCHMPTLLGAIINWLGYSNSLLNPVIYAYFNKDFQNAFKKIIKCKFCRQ
The experiment can be described thus: Intrinsic activity at human recombinant 5-HT1A receptor expressed in HEK293 cells by [S35]GTPgammaS binding assay relative to 5-HT. Type of experiment: functional, cell-based. In short, it runs like this: as §1

A further experiment concerns Rattus norvegicus. The experiment in a line: Inhibition of 8-OH-DPAT-induced hyperlocomotory activity in Sprague-Dawley rat administered orally 60 mins before 8-OH-DPATchallenge. Type of experiment: functional. Summed up: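 Male Sprague-Dawley rats (250–350 g) dosed orally (5 mL/kg) at 0.03, 0.1 or 0.3 mg/kg or vehicle, 60 min before sc 8-OH-DPAT 0.2 mg/kg (2 mL/kg). Total distance travelled recorded by infrared sensors over 30 min immediately after; 8–9 rats per group.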

The target in experiment [3] is T3, 5-hydroxytryptamine receptor 1D (Homo sapiens, UniProt P28221). The experiment in a line: Inverse agonist activity at human recombinant 5-HT1D receptor expressed in CHO cells by [S35]GTPgammaS binding assay. Type of experiment: functional, cell-based. Summed up: as §1
T3 sequence (P28221 whole entry): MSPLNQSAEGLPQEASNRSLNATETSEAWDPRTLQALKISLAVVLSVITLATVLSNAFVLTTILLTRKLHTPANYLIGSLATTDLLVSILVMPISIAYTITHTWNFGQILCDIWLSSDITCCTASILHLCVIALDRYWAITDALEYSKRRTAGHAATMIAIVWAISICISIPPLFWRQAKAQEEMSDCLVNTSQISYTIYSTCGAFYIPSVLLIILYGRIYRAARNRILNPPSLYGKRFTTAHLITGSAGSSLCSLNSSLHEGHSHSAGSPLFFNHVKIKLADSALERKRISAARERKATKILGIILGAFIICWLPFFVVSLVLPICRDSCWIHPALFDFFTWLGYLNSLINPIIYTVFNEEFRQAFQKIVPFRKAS
Experiment [4] concerns the target T3, 5-hydroxytryptamine receptor 1D. The experiment can be described thus: Intrinsic activity at human recombinant 5-HT1D receptor expressed in CHO cells by [S35]GTPgammaS binding assay relative to 5-HT. Type of experiment: functional, cell-based. Summed up: as §1
Experiment [5] has as its target T2, 5-hydroxytryptamine receptor 1A (Homo sapiens). The experiment can be described thus: Inverse agonist activity at human recombinant 5-HT1A receptor expressed in HEK293 cells by [S35]GTPgammaS binding assay. Type of experiment: functional, cell-based. In short, it runs like this:
as §1

The target in experiment [6] is Sodium-dependent serotonin transporter (Rattus norvegicus, UniProt P31652). The experiment in a line: Inhibition of [3H]5-HT uptake at SERT in rat cortical synaptosomes. Type of experiment: subcellular, Brain.
Chain of Sodium-dependent serotonin transporter (P31652 whole entry): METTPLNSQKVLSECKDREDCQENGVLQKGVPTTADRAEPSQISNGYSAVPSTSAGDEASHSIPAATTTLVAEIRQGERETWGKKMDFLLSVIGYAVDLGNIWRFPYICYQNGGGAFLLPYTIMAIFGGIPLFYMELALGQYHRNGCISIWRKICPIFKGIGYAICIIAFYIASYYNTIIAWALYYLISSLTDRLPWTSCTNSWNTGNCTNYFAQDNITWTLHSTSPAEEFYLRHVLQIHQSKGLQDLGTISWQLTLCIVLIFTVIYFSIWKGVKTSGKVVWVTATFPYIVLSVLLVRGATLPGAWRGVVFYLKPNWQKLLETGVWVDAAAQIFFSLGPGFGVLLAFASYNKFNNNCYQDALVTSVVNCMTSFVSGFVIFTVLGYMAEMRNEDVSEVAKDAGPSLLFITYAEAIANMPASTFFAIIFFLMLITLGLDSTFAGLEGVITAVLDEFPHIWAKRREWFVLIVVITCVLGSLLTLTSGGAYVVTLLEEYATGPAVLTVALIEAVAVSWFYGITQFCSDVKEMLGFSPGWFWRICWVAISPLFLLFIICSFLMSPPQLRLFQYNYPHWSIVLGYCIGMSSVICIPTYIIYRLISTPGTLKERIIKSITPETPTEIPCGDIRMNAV
Experiment [7] deals with Voltage-gated inwardly rectifying potassium channel KCNH2 (Homo sapiens, UniProt Q12809). The experiment in a line: Displacement of [3H]dofetilide from human ERG by SPA.
Chain of Voltage-gated inwardly rectifying potassium channel KCNH2 (Q12809 whole entry): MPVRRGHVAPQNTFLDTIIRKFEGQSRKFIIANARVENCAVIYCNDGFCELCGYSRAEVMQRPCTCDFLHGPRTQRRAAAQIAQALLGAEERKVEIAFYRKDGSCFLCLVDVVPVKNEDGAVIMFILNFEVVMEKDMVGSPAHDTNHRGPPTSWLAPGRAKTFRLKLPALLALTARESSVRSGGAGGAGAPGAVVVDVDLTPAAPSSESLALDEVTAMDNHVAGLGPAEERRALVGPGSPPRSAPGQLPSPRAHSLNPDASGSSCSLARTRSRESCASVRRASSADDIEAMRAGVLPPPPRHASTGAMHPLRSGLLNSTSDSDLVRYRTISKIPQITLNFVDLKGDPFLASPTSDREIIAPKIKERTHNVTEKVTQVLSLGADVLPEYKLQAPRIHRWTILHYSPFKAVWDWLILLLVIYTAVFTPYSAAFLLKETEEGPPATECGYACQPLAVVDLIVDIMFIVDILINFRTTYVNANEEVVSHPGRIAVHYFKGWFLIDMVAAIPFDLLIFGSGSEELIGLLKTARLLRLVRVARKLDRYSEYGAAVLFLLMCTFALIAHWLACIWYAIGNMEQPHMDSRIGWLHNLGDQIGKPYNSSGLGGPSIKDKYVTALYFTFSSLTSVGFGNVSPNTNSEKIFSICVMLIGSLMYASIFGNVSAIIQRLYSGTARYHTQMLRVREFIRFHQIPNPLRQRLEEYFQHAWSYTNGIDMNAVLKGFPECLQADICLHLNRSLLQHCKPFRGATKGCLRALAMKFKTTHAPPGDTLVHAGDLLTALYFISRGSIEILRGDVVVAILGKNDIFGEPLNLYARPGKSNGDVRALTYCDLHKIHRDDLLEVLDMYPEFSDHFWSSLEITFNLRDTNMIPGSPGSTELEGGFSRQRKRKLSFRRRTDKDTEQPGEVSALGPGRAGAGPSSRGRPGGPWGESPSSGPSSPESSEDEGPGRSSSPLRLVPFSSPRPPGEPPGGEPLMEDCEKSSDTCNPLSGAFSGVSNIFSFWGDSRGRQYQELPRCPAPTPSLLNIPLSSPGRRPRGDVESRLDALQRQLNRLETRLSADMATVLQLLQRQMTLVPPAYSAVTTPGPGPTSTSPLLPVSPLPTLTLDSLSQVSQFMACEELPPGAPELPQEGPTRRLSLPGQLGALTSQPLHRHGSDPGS
The target of experiment [8] is T1, 5-hydroxytryptamine receptor 1B. The experiment can be described thus: Displacement of [3H]5-HT from human recombinant 5-HT1B receptor expressed in CHO cells. Type of experiment: cell-based. (In general: Loss of bound radioactivity is the signal in a displacement assay; it reports binding, not function.)
Experiment [9] addresses T3, 5-hydroxytryptamine receptor 1D. The experiment in a line: Displacement of [3H]5-HT from human recombinant 5-HT1D receptor expressed in CHO cells. Type of experiment: cell-based.
Another experiment concerns the target D(2) dopamine receptor (Homo sapiens, UniProt P14416). The experiment can be described thus: Binding affinity to human recombinant dopamine D2 receptor by radioligand displacement assay.
In experiment [10] the target is 5-hydroxytryptamine receptor 6 (Homo sapiens, UniProt P50406). The experiment can be described thus: Binding affinity to human recombinant 5-HT6 receptor by radioligand displacement assay.
The target in experiment [11] is T4, 5-hydroxytryptamine receptor 2C (Homo sapiens, UniProt P28335).
T4 sequence (P28335 whole entry): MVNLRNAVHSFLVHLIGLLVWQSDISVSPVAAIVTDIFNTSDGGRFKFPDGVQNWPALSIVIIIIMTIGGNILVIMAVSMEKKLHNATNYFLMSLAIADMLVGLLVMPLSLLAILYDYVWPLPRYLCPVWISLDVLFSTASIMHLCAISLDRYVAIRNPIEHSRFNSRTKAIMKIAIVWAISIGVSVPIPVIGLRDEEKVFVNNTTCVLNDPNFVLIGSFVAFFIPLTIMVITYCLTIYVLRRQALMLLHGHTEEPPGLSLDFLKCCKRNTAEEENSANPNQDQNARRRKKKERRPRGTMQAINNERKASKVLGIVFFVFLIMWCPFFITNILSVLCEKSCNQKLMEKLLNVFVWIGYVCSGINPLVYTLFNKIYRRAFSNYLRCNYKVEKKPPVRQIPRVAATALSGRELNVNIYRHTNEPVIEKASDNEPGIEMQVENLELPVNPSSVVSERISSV
The experiment can be described thus: Binding affinity to human recombinant 5-HT2C receptor by radioligand displacement assay.

Experiment [12] concerns the target 5-hydroxytryptamine receptor 7 (Homo sapiens, UniProt P34969). The experiment in a line: Binding affinity to human recombinant 5-HT7 receptor by radioligand displacement assay.
Experiment [13] has as its target T5, 5-hydroxytryptamine receptor 1A (Homo sapiens, UniProt P08908).
T5 sequence (P08908 whole entry): T2 sequence (whole entry)
The experiment can be described thus: Displacement of [3H]WAY100635 from human recombinant 5-HT1A receptor expressed in CHO cells. Type of experiment: cell-based.

Experiment [14] deals with 5-hydroxytryptamine receptor 2B (Homo sapiens, UniProt P41595). The experiment in a line: Binding affinity to human recombinant 5-HT2B receptor by radioligand displacement assay.
Chain of 5-hydroxytryptamine receptor 2B (P41595 whole entry): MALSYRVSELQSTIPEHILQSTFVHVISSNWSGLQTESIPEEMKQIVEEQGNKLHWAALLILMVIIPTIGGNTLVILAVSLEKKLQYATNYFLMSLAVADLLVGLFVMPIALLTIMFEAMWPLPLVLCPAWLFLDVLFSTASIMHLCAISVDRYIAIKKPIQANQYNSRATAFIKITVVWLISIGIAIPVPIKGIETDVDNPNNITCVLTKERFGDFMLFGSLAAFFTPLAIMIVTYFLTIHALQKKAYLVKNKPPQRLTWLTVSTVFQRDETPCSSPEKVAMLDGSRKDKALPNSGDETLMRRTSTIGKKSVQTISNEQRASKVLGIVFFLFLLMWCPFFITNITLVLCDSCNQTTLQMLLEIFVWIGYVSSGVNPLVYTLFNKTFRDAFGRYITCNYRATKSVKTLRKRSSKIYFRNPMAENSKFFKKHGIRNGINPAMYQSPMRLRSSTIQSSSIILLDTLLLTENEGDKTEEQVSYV
Experiment [15] deals with 5-hydroxytryptamine receptor 2A (Homo sapiens, UniProt P28223). The experiment in a line: Binding affinity to human recombinant 5-HT2A receptor by radioligand displacement assay.
Chain of 5-hydroxytryptamine receptor 2A (P28223 whole entry): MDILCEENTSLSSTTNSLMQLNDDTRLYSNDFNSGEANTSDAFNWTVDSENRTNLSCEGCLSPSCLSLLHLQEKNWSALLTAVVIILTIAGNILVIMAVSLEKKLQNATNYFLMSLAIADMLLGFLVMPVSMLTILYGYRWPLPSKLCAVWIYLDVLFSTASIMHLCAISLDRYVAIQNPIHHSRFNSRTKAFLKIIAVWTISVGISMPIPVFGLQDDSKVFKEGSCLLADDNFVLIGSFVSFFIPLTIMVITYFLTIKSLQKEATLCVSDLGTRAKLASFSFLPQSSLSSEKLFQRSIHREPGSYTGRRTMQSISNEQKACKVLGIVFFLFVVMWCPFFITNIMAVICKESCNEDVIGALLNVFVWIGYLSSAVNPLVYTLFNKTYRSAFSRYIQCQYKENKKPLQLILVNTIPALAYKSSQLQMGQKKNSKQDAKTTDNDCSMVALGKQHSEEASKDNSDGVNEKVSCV
In the next experiment the target is D(3) dopamine receptor (Homo sapiens, UniProt P35462). The experiment in a line: Binding affinity to human recombinant dopamine D3 receptor by radioligand displacement assay.
Chain of D(3) dopamine receptor (P35462 whole entry): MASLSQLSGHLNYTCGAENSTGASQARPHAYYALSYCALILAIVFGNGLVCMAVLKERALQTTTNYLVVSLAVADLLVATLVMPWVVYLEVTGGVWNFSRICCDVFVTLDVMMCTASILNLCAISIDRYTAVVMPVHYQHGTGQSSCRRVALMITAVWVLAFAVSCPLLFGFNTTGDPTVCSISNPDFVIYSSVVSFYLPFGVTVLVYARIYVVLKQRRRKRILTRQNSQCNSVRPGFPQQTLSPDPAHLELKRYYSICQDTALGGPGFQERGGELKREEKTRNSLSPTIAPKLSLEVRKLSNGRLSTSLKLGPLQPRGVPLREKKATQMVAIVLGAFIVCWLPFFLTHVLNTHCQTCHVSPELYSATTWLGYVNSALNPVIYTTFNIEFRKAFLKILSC
Experiment [16] concerns the target T1, 5-hydroxytryptamine receptor 1B. The experiment can be described thus: Inverse agonist activity at human recombinant 5-HT1B receptor expressed in CHO cells by [S35]GTPgammaS binding assay. Type of experiment: functional, cell-based. Summed up: as §1

Chain of D(2) dopamine receptor (P14416 whole entry): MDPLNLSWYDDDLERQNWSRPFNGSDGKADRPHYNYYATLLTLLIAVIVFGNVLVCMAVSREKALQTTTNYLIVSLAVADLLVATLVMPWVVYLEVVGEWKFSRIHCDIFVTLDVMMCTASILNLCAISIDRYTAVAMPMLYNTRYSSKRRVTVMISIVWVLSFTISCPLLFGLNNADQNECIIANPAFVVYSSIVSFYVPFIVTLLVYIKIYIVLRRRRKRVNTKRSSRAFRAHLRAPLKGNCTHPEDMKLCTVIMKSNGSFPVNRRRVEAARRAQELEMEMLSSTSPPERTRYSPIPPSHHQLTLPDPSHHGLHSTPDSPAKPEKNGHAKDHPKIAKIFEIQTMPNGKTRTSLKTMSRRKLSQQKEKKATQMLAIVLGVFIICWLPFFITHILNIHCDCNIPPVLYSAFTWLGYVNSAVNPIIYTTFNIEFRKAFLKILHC
Chain of 5-hydroxytryptamine receptor 7 (P34969 whole entry): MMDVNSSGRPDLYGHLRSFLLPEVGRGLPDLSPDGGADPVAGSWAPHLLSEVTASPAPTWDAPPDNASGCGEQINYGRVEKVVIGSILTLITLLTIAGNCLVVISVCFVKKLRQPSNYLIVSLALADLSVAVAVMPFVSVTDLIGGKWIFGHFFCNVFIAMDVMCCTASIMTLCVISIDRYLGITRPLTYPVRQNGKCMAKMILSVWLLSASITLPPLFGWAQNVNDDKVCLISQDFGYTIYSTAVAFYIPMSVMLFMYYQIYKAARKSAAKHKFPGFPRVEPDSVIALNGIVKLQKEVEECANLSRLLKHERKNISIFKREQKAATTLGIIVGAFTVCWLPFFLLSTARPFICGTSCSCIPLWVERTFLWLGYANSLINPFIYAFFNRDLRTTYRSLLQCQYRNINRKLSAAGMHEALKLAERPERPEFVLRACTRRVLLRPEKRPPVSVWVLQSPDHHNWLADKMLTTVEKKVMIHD

As to `Cc1ccc2c(N3CCN(CCc4cccc(NS(C)(=O)=O)c4)CC3)cccc2n1` [listing 1 of 2 here], the Intrinsic activity in [1] turned out to be 0.1; in experiment [2], 0. Further, in the experiment with Rattus norvegicus, the inhibition entry was “Dose-dependent effect”. The result in [3] was Active.

Consider `Cc1ccc2c(OCCN3CCC(Cc4cccc(NS(C)(=O)=O)c4)CC3)cccc2n1`, for which the Intrinsic activity in [1] was 0.3; in experiment [4], 0. Moreover, the result in experiment [5] was Active.

Broadly, the Ki is a dissociation constant, usually derived from enzyme kinetics or from competition with a known ligand. In the case of `Cc1ccc2c(N3CCN(CCc4cccc(NC(=O)Nc5ccccc5)c4)CC3)cccc2n1`, the Intrinsic activity in [1], in experiment [2] and in experiment [4] was 0 in each case. The Ki in experiment [6] is 2000 nM; in [7] it was 316 nM; in [8] it was 3.16 nM; in experiment [9] it was 0.316 nM; on D(2) dopamine receptor it was 79.4 nM; in [10], 316 nM. Further, the Ki is > 10000 nM in [11]; 79.4 nM in [12]; 3.98 nM in experiment [13]; > 6310 nM in [14]; > 6310 nM in [15]; 31.6 nM on D(3) dopamine receptor.

As to `Cc1ccc2c(N3CCN(CCc4cccc(NC(=O)c5ccc(F)cc5)c4)CC3)cccc2n1`, the Ki in experiment [6] was 794 nM; in experiment [8], 5.01 nM; in experiment [9] it was 0.398 nM; in experiment [13], 1.26 nM. Moreover, the Intrinsic activity in experiment [4] was determined as 0. Also, the outcome in experiment [16] and in experiment [5] was Active.

For the compound `CC(=O)Nc1cccc(CCN2CCN(c3cccc4nc(C)ccc34)CC2)c1`, the Intrinsic activity in [1] and in [2] was 0 in each case. In the experiment on Rattus norvegicus, the inhibition result was “Dose-dependent effect”. For the same compound, the outcome in experiment [3] was Active.

Consider `Cc1ccc2c(N3CCN(CCc4cccc(NC(=O)c5csc(C)n5)c4)CC3)cccc2n1`, for which the Ki in experiment [6] is 501 nM; in [7], 316 nM; in [8], 3.16 nM; in experiment [9], 0.398 nM; in experiment [13], 0.794 nM. In addition, the result in experiment [3], in experiment [16] and in experiment [5] was Active.

`COC(=O)Nc1cccc(CCN2CCN(c3cccc4nc(C)ccc34)CC2)c1`: the Intrinsic activity in [2] and in experiment [4] was 0 each time. In addition, the inhibition constant Ki in experiment [6] was 501 nM; in experiment [9] it was 0.251 nM; at D(2) dopamine receptor, 200 nM; in experiment [10] it was > 1580 nM; in experiment [11], 794 nM; in [12] it was 25.1 nM. Also, the Ki is 0.398 nM in [13], 200 nM in [14], 200 nM in [15] and 100 nM at D(3) dopamine receptor. Also, in experiment [16], the result was Active.

In the case of `CC(=O)N(C)c1cccc(CCN2CCN(c3cccc4nc(C)ccc34)CC2)c1`, the Intrinsic activity in experiment [1] was 0.2; in [2], 0.1; in experiment [4] it was 0. The Ki is 12.6 nM in experiment [8], 0.316 nM in [9] and 2 nM in experiment [13].

Regarding `Cc1ccc2c(N3CCN(CCc4cccc(N5CCNC5=O)c4)CC3)cccc2n1`, the Intrinsic activity in experiment [1], in [2] and in experiment [4] was 0 throughout. In addition, in the experiment on Rattus norvegicus, the inhibition result is “Dose-dependent effect”.

`Cc1ccc2c(N3CCN(CCc4cccc(NS(C)(=O)=O)c4)CC3)cccc2n1` [listing 2 of 2 here]: the Ki in experiment [6] was 3160 nM; in [7] it was 501 nM; in experiment [8], 0.794 nM; in experiment [9], 0.126 nM; on D(2) dopamine receptor, 398 nM; in [10], > 2510 nM. Besides, the Ki in experiment [11] was 3160 nM; in experiment [12] it was 100 nM; in experiment [13] it was 0.794 nM; in [14] it was 398 nM; in [15] it was 794 nM; on D(3) dopamine receptor, 200 nM.

On to `Cc1ccc2c(N3CCN(CCc4cccc(NC(=O)c5ccccc5)c4)CC3)cccc2n1`, for which the Ki in experiment [6] was 2000 nM; in experiment [7], 50.1 nM; in experiment [8], 2.51 nM; in experiment [9], 0.316 nM; at D(2) dopamine receptor it was 398 nM; in [10], > 1000 nM. For the same compound, the Ki in experiment [11] was 794 nM; in [12], 79.4 nM; in experiment [13] it was 1 nM; in [14], 126 nM; in experiment [15], 79.4 nM; at D(3) dopamine receptor it was 100 nM. For the same compound, the result in experiment [3], in [16] and in experiment [5] was Active.

Take `Cc1ccc2c(N3CCN(CCc4cccc(N5CCOC5=O)c4)CC3)cccc2n1`: the Intrinsic activity in experiment [1] and in experiment [2] was 0 throughout. In addition, the Ki in [6] was 501 nM; in experiment [7] it was 2000 nM; in experiment [9], 0.158 nM; at D(2) dopamine receptor it was 794 nM; in [10] it was 3160 nM; in experiment [11], > 5010 nM. Also, the Ki in [12] is 501 nM; in experiment [14], 1260 nM; in [15], 794 nM; on D(3) dopamine receptor it was 200 nM. The outcome in experiment [3] was Active.

Consider `CCNC(=O)Nc1cccc(CCN2CCN(c3cccc4nc(C)ccc34)CC2)c1`, for which the Intrinsic activity in experiment [2] was 0. In addition, the inhibitory constant (Ki) in experiment [6] was 501 nM; in [7] it was 631 nM; in experiment [8] it was 1.26 nM; in experiment [9], 0.158 nM; on D(2) dopamine receptor it was 316 nM; in [10], > 6310 nM. In addition, the Ki was 794 nM in experiment [11]; 39.8 nM in [12]; 2 nM in experiment [13]; 398 nM in experiment [14]; 316 nM in [15]; 126 nM on D(3) dopamine receptor. In addition, the outcome in experiment [3] and in experiment [16] was Active.
